From ChEMBL document CHEMBL3997766, “Synthesis and pre-clinical studies of new amino-acid ester thiazolide prodrugs” (Eur J Med Chem, 2017)

Experiments:
[1] = system: Plasma; test: Drug level in Sprague-Dawley rat plasma treated with RM5064 at 30 mg/kg, po administered as single dose; format: ADME, organism-based; conditions: in vivo
Method in brief: (§1)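 Rats in groups of three received one compound as a single oral dose (30 mg/kg) or a single intravenous injection (6 mg/kg), with four compounds studied separately. Serial blood samples were drawn at 5, 10, 15 and 30 min and at 1, 2, 4, 8, 23 and 24 h post-dose. Plasma parent drug and metabolites were quantified and PK parameters were derived.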

[2] = system: Plasma; test: Drug level in Sprague-Dawley rat plasma treated with RM5038 at 6 mg/kg, iv administered as single dose; format: ADME, organism-based; conditions: in vivo; method in brief: as §1
[3] = system: Rattus norvegicus; test: Drug level in Sprague-Dawley rat treated with RM5038 at 6.4 mg/kg, iv measured at 0.25 to 1 hrs post dose; format: ADME, organism-based; conditions: in vivo
[4] = system: Rattus norvegicus; test: Drug level in Sprague-Dawley rat treated with RM5064 at 6.4 mg/kg, iv measured at 0.25 to 1 hrs post dose; format: ADME, organism-based; conditions: in vivo
[5] = system: Rattus norvegicus; test: Elimination half life in Sprague-Dawley rat assessed as Tizoxanide level in plasma at 6 mg/kg, iv administered as single dose; format: ADME, organism-based; conditions: in vivo
Method in brief: (§2)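 Plasma tizoxanide and tizoxanide glucuronide were measured and PK parameters derived. AUCs were dose-corrected to 30 mg/kg for bioavailability.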

[6] = system: Rattus norvegicus; test: Tmax in male Sprague-Dawley rat assessed as Tizoxanide-glucuronide level in plasma at 6 mg/kg, iv administered as single dose; format: ADME, organism-based; conditions: in vivo; method in brief: as §2
[7] = system: Rattus norvegicus; test: Tmax in female Sprague-Dawley rat assessed as Tizoxanide-glucuronide level in plasma at 6 mg/kg, iv administered as single dose; format: ADME, organism-based; conditions: in vivo; method in brief: as §2
[8] = system: Rattus norvegicus; test: AUC (0 to t) in Sprague-Dawley rat assessed as tizoxanide-glucuronide level in plasma at 30 mg/kg, po administered as single dose; format: ADME, organism-based; conditions: in vivo; method in brief: as §2
[9] = system: Rattus norvegicus; test: Cmax in Sprague-Dawley rat assessed as Tizoxanide level in plasma at 6 mg/kg, iv administered as single dose; format: ADME, organism-based; design: dose 6 mg/kg, route intravenous; conditions: in vivo; method in brief: as §1
[10] = system: Plasma; test: Drug metabolism in Sprague-Dawley rat assessed as tizoxanide-glucuronide formation in plasma at 30 mg/kg, po administered as single dose measured after 5 mins; format: ADME, organism-based; conditions: in vivo; method in brief: as §2
[11] = system: Rattus norvegicus; test: Tmax in male Sprague-Dawley rat assessed as tizoxanide-glucuronide level in plasma at 30 mg/kg, po administered as single dose; format: ADME, organism-based; conditions: in vivo; method in brief: as §2
[12] = system: Rattus norvegicus; test: Cmax in Sprague-Dawley rat assessed as Tizoxanide level in plasma at 30 mg/kg, po administered as single dose; format: ADME, organism-based; design: dose 30 mg/kg, route oral; conditions: in vivo; method in brief: as §1
[13] = system: Rattus norvegicus; test: Cmax in Sprague-Dawley rat assessed as Tizoxanide-glucuronide level in plasma at 6 mg/kg, iv administered as single dose; format: ADME, organism-based; design: dose 6 mg/kg, route intravenous; conditions: in vivo; method in brief: as §1
[14] = system: Rattus norvegicus; test: Cmax in Sprague-Dawley rat assessed as tizoxanide-glucuronide level in plasma at 30 mg/kg, po administered as single dose; format: ADME, organism-based; design: dose 30 mg/kg, route oral; conditions: in vivo; method in brief: as §1
[15] = system: Rattus norvegicus; test: AUC (0 to t) in male Sprague-Dawley rat assessed as Tizoxanide-glucuronide level in plasma at 6 mg/kg, iv administered as single dose; format: ADME, organism-based; conditions: in vivo; method in brief: as §2
[16] = system: Rattus norvegicus; test: Tmax in female Sprague-Dawley rat assessed as tizoxanide-glucuronide level in plasma at 30 mg/kg, po administered as single dose; format: ADME, organism-based; conditions: in vivo; method in brief: as §2
[17] = system: Rattus norvegicus; test: AUC (0 to t) in Sprague-Dawley rat assessed as Tizoxanide level in plasma at 6 mg/kg, iv administered as single dose; format: ADME, organism-based; conditions: in vivo; method in brief: as §2
[18] = system: Rattus norvegicus; test: Tmax in female Sprague-Dawley rat assessed as Tizoxanide level in plasma at 30 mg/kg, po; format: ADME, organism-based; conditions: in vivo; method in brief: as §2
[19] = Drug excretion in po dosed human faeces; format: ADME, organism-based, Feces; conditions: read-out: Drug excretion
[20] = system: Rattus norvegicus; test: Tmax in male Sprague-Dawley rat assessed as Tizoxanide level in plasma at 30 mg/kg, po; format: ADME, organism-based; conditions: in vivo; method in brief: as §2
[21] = system: Rattus norvegicus; test: AUC (0 to t) in Sprague-Dawley rat assessed as Tizoxanide level at 30 mg/kg, po administered as single dose; format: ADME, organism-based; conditions: in vivo; method in brief: as §2
[22] = Oral bioavailability in human; format: ADME, organism-based; conditions: in vivo
[23] = Drug excretion in po dosed human urine; format: ADME, organism-based; conditions: read-out: Drug excretion

SMILES: O=C(Nc1ncc(Cl)s1)c1ccccc1O[C@@H]1O[C@H](C(=O)O)[C@@H](O)[C@H](O)[C@H]1O
- Drug metabolism [1]: Metabolite_Detected
- Drug metabolism [2]: Metabolite_Detected
- Drug metabolism [3]: Metabolite_Detected
- Drug metabolism [4]: Metabolite_Detected

SMILES: CC(=O)Oc1ccccc1C(=O)Nc1ncc([N+](=O)[O-])s1 [NITAZOXANIDE]
- beta t1/2 [5]: 12 min
- Tmax [6]: 24 min
- Tmax [7]: 42 min
- AUCt [8]: 15950 ng·h/mL
- Cmax [9]: 20500 ng/mL
- Drug metabolism [10]: Metabolite_Detected
- Tmax [11]: 42 min
- Cmax [12]: 742 ng/mL
- Cmax [13]: 11050 ng/mL
- Cmax [14]: 4620 ng/mL
- AUCt [15]: 6500 ng·h/mL
- Tmax [16]: 84 min
- AUCt [17]: 14100 ng·h/mL
- Tmax [18]: 126 min
- dose excreted [19]: 64%
- Tmax [20]: 42 min
- AUCt [21]: 2040 ng·h/mL
- bioavailability [22]: ≤ 30%
- dose excreted [23]: 33%
